Our source for the yeast fitness values is the RNAGym collection of RNA variant scans (doi:10.1126/science.aae0568).

Fewer inactive variants are shown than the library holds. Where only a bound is given, the exact number is not on record here.

B1: tRNA (parent)
chain: GUUCCGUUGGCGUAAUGGUAACGCGUCUCCCUCCUAAGGAGAAGACUGCGGGUUCGAGUCCCGUACGGAACG

The variants in this data set derive from B1. As to the kind of experiment: yeast fitness relative to wild type (ratio to wild type); higher = fitter; tRNA-Arg(CCU), competitive growth, 37 C, YPD. An outline of the steps:
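Genotype frequency changes were the basis for Darwinian fitness relative to wild type. The frequencies came from 100-nucleotide paired-end sequencing of gene amplicons from the start population and each end population of pooled yeast strains with tRNA-Arg(CCU) gene variants at the native locus. Competition ran in YPD at 37°C for 24 hours in six replicates, genotypes needed ≥ 100 starting reads, and estimates < 0.5 were set to 0.5.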
Take U54A U59C U64C: the yeast fitness is at most 0.5.

As for U53A G58U C61U C62A, the yeast fitness is at most 0.5.

Regarding G52A U59A, the yeast fitness was determined as 0.666.

For the variant C55U C66G, the yeast fitness turned out to be 0.668.

Consider G56C C62U A70U, for which the yeast fitness was determined as 0.598.

As for G52A A70C, the yeast fitness was 0.675.

On to U54C A57G C60G, for which the yeast fitness amounted to 0.787.

Consider U54A A69C, for which the yeast fitness stood at 0.658.

For the variant C55A C61G, the yeast fitness was at most 0.5.

Regarding A57G G63A, the yeast fitness worked out at 0.879.

As to C55U A57C, the yeast fitness turned out to be 0.584.

For the variant C55U A57G, the yeast fitness worked out at 0.747.

For G52C G56A C62U, the yeast fitness came to 0.653.

As to G52A C55G A69U, the yeast fitness is at most 0.5.

For A57G C66G A69U, the yeast fitness is at most 0.5.

Take U54C G56C G58A: the yeast fitness is 0.55.

For the variant G56C A57U, the yeast fitness came to 0.562.

Regarding C55U C61G, the yeast fitness is at most 0.5.

In the case of C55U C61A, the yeast fitness was found to be 0.524.

As for G56A A65C, the yeast fitness is 1.1.

With G56A A65G, the yeast fitness stood at 1.01.

With G52A C66A, the yeast fitness came out at 0.649.

For the variant G52A C66U, the yeast fitness turned out to be 0.706.

In the case of C55A, the yeast fitness was 0.656.

As to C55U, the yeast fitness worked out at 0.721.

On to C55G, for which the yeast fitness was 0.695.

G52C G67C: the yeast fitness turned out to be 0.555.

Take A57G C61G C66U: the yeast fitness was at most 0.5.

With G52C C62G, the yeast fitness stood at 0.646.

For G52C C62A, the yeast fitness came to 0.596.

Turning to G52C G68C, the yeast fitness came to 0.639.

Take G52C U53C G67C: the yeast fitness is at most 0.5.

Turning to C55G A65G, the yeast fitness was found to be 0.528.

Take C55G A65U: the yeast fitness stood at 0.692.

In the case of C55G A65C, the yeast fitness was determined as 0.529.

Turning to C55G C60A C66A, the yeast fitness was at most 0.5.

For the variant C55A C60U, the yeast fitness was determined as 0.525.

With C55A C60A, the yeast fitness was 0.624.

As for G56C C66U, the yeast fitness was determined as 0.699.

In the case of G56C C66A, the yeast fitness is 0.567.

As to C55A G56C, the yeast fitness is 0.522.

For the variant C55U G63A A70U, the yeast fitness was 0.551.

For the variant U53G C66A, the yeast fitness is at most 0.5.

With C55G C60G C66U, the yeast fitness was at most 0.5.

With C55U C62A, the yeast fitness was determined as 0.627.

As for U54C U59C, the yeast fitness was 0.714.

With U54C U59A, the yeast fitness is 0.82.

On to G52A G67U, for which the yeast fitness was 0.619.

For G52A G67C, the yeast fitness was 0.796.

Take U54C C66A: the yeast fitness is 0.595.

For the variant U54C A57U C60A G68C, the yeast fitness was at most 0.5.

Regarding G52C A69C, the yeast fitness was 0.687.

Take A57U A69U: the yeast fitness is 0.668.

A57U A69C: the yeast fitness was determined as 0.69.

With U54G C61G A65U, the yeast fitness stood at 0.596.

As to U53A G56A, the yeast fitness was found to be 0.636.

Consider A57G U59A C62U, for which the yeast fitness was at most 0.5.

Turning to U53C A65C, the yeast fitness is 0.878.

On to U53C A65U, for which the yeast fitness was 0.788.

For the variant C55A C62U C66U, the yeast fitness was 0.517.

For the variant U54A C55G A65C, the yeast fitness was determined as 0.627.

Take G52A G58A: the yeast fitness came out at 0.69.

Take C55G C60U: the yeast fitness is at most 0.5.

For U53A C66A, the yeast fitness was at most 0.5.

With U53A A57U A65U, the yeast fitness came to 0.725.

On to G56C G67A A70C, for which the yeast fitness was found to be 0.527.

With C55U A70C, the yeast fitness is 0.938.

Take C55U A70U: the yeast fitness was found to be 0.715.

On to A57C C66A, for which the yeast fitness is 0.624.

Regarding A57C C66U, the yeast fitness is 0.652.

Turning to C55U G63C, the yeast fitness came out at 0.567.

For the variant A57C C61U A70U, the yeast fitness is at most 0.5.

For G52C C66U, the yeast fitness is 0.547.

In the case of C55U A65G, the yeast fitness was 0.623.

For C55U A65C, the yeast fitness is 0.754.

On to A57C C62A C66A, for which the yeast fitness was at most 0.5.

On to C55G U59G, for which the yeast fitness was 0.566.

As to U54G C60U, the yeast fitness was at most 0.5.

Regarding G56A G58C U64A A69G, the yeast fitness was found to be 0.545.

As to G52A G63A G67A, the yeast fitness is 0.553.

Consider U53C A57C C66U, for which the yeast fitness is at most 0.5.

In the case of C55G C66U A69C, the yeast fitness was at most 0.5.

U54A C61G A69C: the yeast fitness came out at 0.57.

G56C A69U: the yeast fitness is 0.671.

For A57C G67A, the yeast fitness amounted to 0.504.

For A57C G67U, the yeast fitness stood at 0.516.

Regarding U53A C62U, the yeast fitness was determined as 0.827.

Turning to A57C U64A, the yeast fitness was determined as 0.707.

As to A57C C62A A65C, the yeast fitness is at most 0.5.

As to G56U U59G A70G, the yeast fitness was at most 0.5.

As to A57C C61U C66U A69C, the yeast fitness is at most 0.5.

As for A57G U64C, the yeast fitness came out at 0.979.

With A57G U64G, the yeast fitness is 0.841.

Regarding A57G U64A, the yeast fitness was found to be 0.755.

Regarding U53C A65U C66U, the yeast fitness was at most 0.5.

With A57G C62G C66U, the yeast fitness was 0.596.

Turning to A57G C61G C62A, the yeast fitness was determined as 0.633.

For the variant U53A G67U G68A, the yeast fitness is at most 0.5.

As for U54G, the yeast fitness came out at 0.641.

With U54C, the yeast fitness came out at 0.806.

As to U54A, the yeast fitness was 0.659.

For A57G C61U, the yeast fitness came out at 0.699.

Regarding A57G C61G, the yeast fitness came out at 0.61.

Take A57G A65U: the yeast fitness was 0.699.

For A57G U59C A70G, the yeast fitness amounted to 0.684.

For U53G G56C C60A, the yeast fitness is at most 0.5.

On to U54C A65G, for which the yeast fitness worked out at 0.97.

U54C A65C: the yeast fitness was determined as 0.862.

Regarding G52C A65U, the yeast fitness was 0.614.

On to G52C A65G, for which the yeast fitness amounted to 0.613.

G52C A65C: the yeast fitness was found to be 0.907.

With U53C A57G C66U, the yeast fitness was at most 0.5.

As for C55A A57C U64C A65U, the yeast fitness came out at 0.527.

Turning to C55G G68A, the yeast fitness came out at 0.604.

Turning to U53G A57U, the yeast fitness was 0.626.

In the case of U53G A57C, the yeast fitness was at most 0.5.

On to U54C A69G A70G, for which the yeast fitness worked out at 0.566.

Regarding G56A C62U, the yeast fitness was 0.967.

Consider A57G G58A C60A C66U, for which the yeast fitness turned out to be 0.595.

With A57U A69G A70C, the yeast fitness is at most 0.5.

As for C55A G68U A69U, the yeast fitness is at most 0.5.

With U53C A57U U59A C66U, the yeast fitness turned out to be 0.535.

In the case of U54A C62U, the yeast fitness worked out at 0.59.

Regarding C55A A65C G68A, the yeast fitness was at most 0.5.

G56C G68C: the yeast fitness was 0.716.

Turning to G52C A70U, the yeast fitness came to 0.804.

Turning to G56C A65G, the yeast fitness turned out to be 0.606.

On to C55U G56A, for which the yeast fitness came out at 0.735.

As to A57C G58C U59G C66U, the yeast fitness was 0.606.

Take U53G: the yeast fitness amounted to 0.629.

For the variant U53A, the yeast fitness was 0.653.

Consider U53C, for which the yeast fitness was 0.875.

Take U54G C61G C62U A65U: the yeast fitness was at most 0.5.

Consider C55U G58C A69U, for which the yeast fitness worked out at 0.537.

Regarding G56A U59G, the yeast fitness was 0.762.

Regarding A57C G68C, the yeast fitness is 0.729.

Take U54C G63A: the yeast fitness was 0.701.

Turning to U53A G68A, the yeast fitness turned out to be 0.574.

For G52C C61G, the yeast fitness was at most 0.5.

Turning to G52A C62U G63A, the yeast fitness is at most 0.5.

With U53C C60U, the yeast fitness is 0.638.

U54A G67A: the yeast fitness amounted to 0.656.

Consider A57U A69U A70C, for which the yeast fitness was at most 0.5.

As to G56A U64C, the yeast fitness stood at 1.01.

For C55G C66U, the yeast fitness was found to be 0.585.

Consider C55G C66A, for which the yeast fitness was 0.546.

Regarding G52C C55G, the yeast fitness turned out to be 0.843.

On to G52C C55A, for which the yeast fitness was at most 0.5.

As to A57G C66G, the yeast fitness is 0.783.

For A57G C66A, the yeast fitness was 0.652.

On to U54G C66U, for which the yeast fitness came to 0.653.

U54G C66A: the yeast fitness amounted to 0.549.

For the variant G52C U54C, the yeast fitness was 0.608.

In the case of U53G U64C, the yeast fitness stood at 0.669.

Consider C55G U64C, for which the yeast fitness was determined as 0.679.

For U53A G63A, the yeast fitness worked out at 0.618.

Take G56A C62G U64G: the yeast fitness was at most 0.5.

For the variant G56C A57C A70G, the yeast fitness stood at 0.594.

Take A57C A65C: the yeast fitness amounted to 0.594.

On to U54G A65U G67A, for which the yeast fitness amounted to 0.545.

Consider A57C C61U, for which the yeast fitness was found to be 0.656.

With U54A G67C G68A, the yeast fitness is at most 0.5.

On to G56C A57G G68U, for which the yeast fitness is at most 0.5.

Take U53G G58C: the yeast fitness is 0.716.

C55A C62U: the yeast fitness turned out to be 0.685.

For the variant U54C U64A A69U, the yeast fitness stood at 0.698.

Turning to C55A C62G A69C, the yeast fitness was at most 0.5.
